Experiment [1] can be described thus: Agonist activity at N-terminal his/SUMO tagged STING A230 in human THP-1 cells transfected with ISRE reporter assessed as increase in cGAMP-induced ISRE activation incubated for 48 hrs by luminescence based analysis. It is filed as cell-based.
Experiment [2] is described as follows: Upregulation of MX1 expression in human Primary macrophage transduced with lentivirus FG12-EFlp-EGFRt-p2A-STING A230 assessed as fold change measured after 6 hrs by RT-qPCR analysis. It is filed as functional. A digest of the protocol: (§1)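 CD14+ monocytes from 3 healthy donors with STING G230 alleles were differentiated into macrophages with M-CSF. Cells were transduced with FG12-EF1p-EGFRt-p2A-STINGA230 lentivirus, mock-transduced or left untransduced. Three days after transduction they were stimulated for 6 h with DMSO vehicle or the agonist, and MX1 and IRF7 expression was measured by RT-qPCR.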
On the technique in general: Real-time PCR tracks product formation cycle by cycle.

Experiment [3] deals with THP-1. As to the kind of experiment: Upregulation of OAS1 expression in human THP-1 cells at 50 uM measured after 6 hrs by RT-qPCR analysis. It is filed as functional, cell-based. A digest of the protocol: (§2)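 THP-1 cells, which carry homozygous STING HAQ, were treated for 6 h with vehicle or the agonist at 50 μM. Cells were then harvested, and MX1 and OAS1 expression was measured by RT-qPCR.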

Experiment [4] concerns Macrophage. As to the kind of experiment: Upregulation of IRF7 expression in human Primary macrophage measured after 6 hrs by RT-qPCR analysis. It is filed as functional, cell-based. A digest of the protocol:
as §1

In a further experiment the test system is PBMC. As to the kind of experiment: Induction of MX1 gene expression in human PBMC cells harbouring STING A230 allele at 50 uM measured after 6 hrs by RT-qPCR analysis. It is filed as functional, cell-based. A digest of the protocol: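 Primary PBMCs from 15 independent healthy donors were exposed to 50 μM agonist for 6 h. The 2′,3′-cGAMP comparator was given at 1 μg/mL. Cells were then harvested, and MX1 expression was measured by RT-qPCR. Values come from the donor carrying the STINGA230 allele.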

For experiment [5], the system named is Macrophage. Description: Upregulation of MX1 expression in human Primary macrophage measured after 6 hrs by RT-qPCR analysis. It is filed as functional, cell-based. A digest of the protocol:
as §1

Experiment [6] relates to THP-1. Description: Upregulation of MX1 expression in human THP-1 cells at 50 uM measured after 6 hrs by RT-qPCR analysis. It is filed as functional, cell-based. A digest of the protocol: as §2
Experiment [7] in a line: Upregulation of IRF7 expression in human Primary macrophage transduced with lentivirus FG12-EFlp-EGFRt-p2A-STING A230 assessed as fold change measured after 6 hrs by RT-qPCR analysis. It is filed as functional. A digest of the protocol:
as §1

Setting [8] is: Homo sapiens, THP-1, 48 h, read-out: EC50.

What is called EC50 is the concentration giving half of the maximal effect.

Activity calls are given as the source filed them. No cut-off for these calls is given here.

For the molecule `COC(=O)CSc1nnc2c3cc(OC)c(OC)cc3ncn12`, the EC50 result in experiment [1] (thp-1) is recorded as “Not Active”. For `Cc1sc2ncn3c(SCC(=O)OC(C)C)nnc3c2c1C`, the EC50 in experiment [1] (setting [8]) is 13.4 µM. As for `COC(=O)CNC(=O)n1cnc2sc(C)c(C)c2c1=O`, in experiment [1] (thp-1), the EC50 entry is “Not Active”. On to `COCc1sc2ncn3c(SCC(=O)OC)nnc3c2c1C`, for which the EC50 in experiment [1] (setting [8]) turned out to be 23.2 µM. Take `CCOC(=O)CSc1nnc2c3c(C)c(C)sc3ncn12`: the half-maximal effective concentration (EC50) in experiment [1] (setting [8]) was found to be 8.8 µM. As for `Cc1sc2ncn3c(Sc4nnn[nH]4)nnc3c2c1C`, in experiment [1] (thp-1), the EC50 entry is reported as “Not Active”. On the same count and under the same terms, for `COC(=O)CSc1nnc2c3c(C)c(C)sc3ccn12` the value was “Not Active”; for `COC(=O)CSc1nnc2c3c(C)c(C)sc3nc(C)n12`, “Not Active”; for `Cc1sc2ncn3c(SC4CCOC4=O)nnc3c2c1C` (configuration not stated), “Not Active”.

Consider `COC(=O)CSc1nnc2c3c(C)c(C)n(C)c3ncn12`, for which, in experiment [1] (thp-1), the EC50 entry is recorded as “Not Active”.

As for `CCc1cc2c(ncn3c(SCC(=O)OC)nnc23)s1`, the EC50 in experiment [1] (setting [8]) came out at 6.9 µM.

On to `COCc1c(C)sc2ncn3c(SCC(=O)OC)nnc3c12`, for which the EC50 entry in experiment [1] (thp-1) is given as “Not Active”. Regarding `COC(=O)CCc1nnc2c3c(C)c(C)sc3ncn12`, the EC50 entry in experiment [1] (thp-1) is recorded as “Not Active”.

Consider `COC(=O)C[S+]([O-])c1nnc2c3c(C)c(C)sc3ncn12` (configuration not stated), for which the EC50 result in experiment [1] (thp-1) is “Not Active”. Same read-out and setting: for `COC(=O)COc1nnc2c3c(C)c(C)sc3ncn12` the value was “Not Active”; for `COC(=O)CSc1nnc2c3c4c(sc3ncn12)CCCC4`, “Not Active”.

Consider `COC(=O)CCSc1nnc2c3c(C)c(C)sc3ncn12`, for which the EC50 entry in experiment [1] (thp-1) is “Not Active”. The same measure, in the same setting: for `COC(=O)CSc1nnc2c3ccsc3ncn12` the value was “Not Active”; for `COC(=O)CSc1ncc2c3c(C)c(C)sc3ncn12`, “Not Active”.

Regarding `COC(=O)CSc1nnc2c3c(C)c(C)oc3ncn12`, the EC50 result in experiment [1] (thp-1) is “Not Active”. Take `COC(=O)CSc1nnc2c3c(C)c(C)sc3ncn12`: the figures for the “fold change (FC)” value in experiment [2] and in experiment [7] were 10 and 5, respectively. The 50% effective concentration (EC50) in experiment [1] (setting [8]) turned out to be 5.71 µM. Moreover, the outcome in the experiment on THP-1 [3], in the experiment with PBMC and in the experiment on THP-1 [6] was Active. Also, the outcome in the experiment with Macrophage [4] and in the experiment on Macrophage [5] was inactive. As to `COC(=O)Cc1nnc2c3c(C)c(C)sc3ncn12`, the EC50 result in experiment [1] (thp-1) is given as “Not Active”. Consider `COC(=O)CSc1nnc2c3c4c(sc3ncn12)CCC4`, for which the half-maximal effective concentration (EC50) in experiment [1] (setting [8]) stood at 7.3 µM. In the case of `Cc1sc2ncn3c(SCC(=O)OC(C)(C)C)nnc3c2c1C`, the EC50 entry in experiment [1] (thp-1) was “Not Active”. For `COC(=O)CSc1nnc2c3c(C)c(Br)sc3ncn12`, the EC50 in experiment [1] (setting [8]) worked out at 11.4 µM.

The values above are taken from ChEMBL document CHEMBL5634197, “Structural Evaluations of a Selective Human STINGA230 Agonist and Its Use in Macrophage Immunotherapies” (ACS Med Chem Lett, 2024).
